{"data": "Measurements of several laboratories", "S1PR1": "Sphingosine 1-phosphate receptor 1 (S1PR1, Homo sapiens, UniProt P21453)", "STK32A": "Serine/threonine-protein kinase 32A (STK32A, Homo sapiens, UniProt Q8WU08)", "ache": "Acetylcholinesterase (ache, Electrophorus electricus, UniProt O42275)", "STK17B": "Serine/threonine-protein kinase 17B (STK17B, Homo sapiens, UniProt O94768)", "RPS6KB2": "Ribosomal protein S6 kinase beta-2 (RPS6KB2, Homo sapiens, UniProt Q9UBS0)", "note": "Compare with care: the assays were run in different laboratories."}
{"SMILES": "CCc1cc(-c2noc(-c3cc(OC)nc(C4CCCC4)c3)n2)cc(C)c1OC[C@@H](O)CO", "target": "S1PR1", "assay": "calcium signal, agonist, fluorescence", "test system": "HUVEC", "quantity": "Emax", "value": "37%"}
{"SMILES": "Cn1c2c(c3ccc(Cl)c(Cl)c31)C(C#N)C(C)(C)NC2=O (centres unmarked)", "target": "STK32A", "assay": "thermal stability, DSF", "conditions": "10 µM", "quantity": "ΔTm", "value": "-0.1 °C"}
{"SMILES": "COc1cc2c(cc1OC)C(=O)N(Cc1cccnc1)C2", "target": "ache", "assay": "enzyme activity, inhibitor", "conditions": "1 µM", "quantity": "inhibition", "value": "0.13%"}
{"SMILES": "Brc1cnc(Nc2cccc(CN3CCOCC3)c2)nc1NCCc1c[nH]cn1", "target": "STK17B", "assay": "enzyme activity, inhibitor, radiometric", "conditions": "1 µM", "quantity": "remaining activity", "value": "4%"}
{"SMILES": "CC(C)(C)c1nc(-c2cccc(NS(=O)(=O)c3c(F)cccc3F)c2F)c(-c2ccnc(N)n2)s1", "target": "RPS6KB2", "assay": "enzyme activity, inhibitor, radiometric", "conditions": "1 µM", "quantity": "remaining activity", "value": "98%"}
{"SMILES": "COc1ccc2[nH]cc(CCN3Cc4cc(OC)c(OC)cc4C3=O)c2c1", "target": "ache", "assay": "enzyme activity, inhibitor", "conditions": "1 µM", "quantity": "inhibition", "value": "3.28%"}
{"SMILES": "Cc1nn(CC(F)(F)F)cc1Nc1ncc(C2CC2)c(NCc2ccc(S(N)(=O)=O)cc2)n1", "target": "STK17B", "assay": "enzyme activity, inhibitor, radiometric", "conditions": "1 µM", "quantity": "remaining activity", "value": "88%"}
{"SMILES": "CCc1cc(/C(C)=N/OCc2ccc(C3CCCCC3)c(C(F)(F)F)c2)ccc1CN1CC(C(=O)O)C1", "target": "S1PR1", "assay": "calcium signal, agonist, fluorescence", "test system": "HUVEC", "quantity": "Emax", "value": "85%"}
{"SMILES": "CC(C)(C)c1nc2c(s1)c1nc(N)ncc1c1ccc(NS(=O)(=O)c3c(F)cccc3F)c(F)c12", "target": "Mitogen-activated protein kinase kinase kinase 21 (MAP3K21, Homo sapiens, UniProt Q5TCX8)", "assay": "enzyme activity, inhibitor, radiometric", "conditions": "1 µM", "quantity": "remaining activity", "value": "90%"}
{"SMILES": "COc1cc2c(cc1OC)C(=O)N(Cc1ccc(F)nc1)C2", "target": "ache", "assay": "enzyme activity, inhibitor", "conditions": "1 µM", "quantity": "inhibition", "value": "-1.57%"}
{"SMILES": "Cc1nn(CC(F)(F)F)cc1Nc1ncc(C2CC2)c(NCCCNC(=O)C2CCC2)n1", "target": "STK17B", "assay": "enzyme activity, inhibitor, radiometric", "conditions": "1 µM", "quantity": "remaining activity", "value": "13%"}
{"SMILES": "COc1cc2c(cc1OC)C(=O)N(Cc1ccccn1)C2", "target": "ache", "assay": "enzyme activity, inhibitor", "conditions": "1 µM", "quantity": "inhibition", "value": "4.59%"}
{"SMILES": "O[C@@H]1[C@H](O)CO[C@H]1n1cnc2c(NCc3cccc(Cl)c3)nc(Cl)nc21", "target": "Adenosine receptor A1 (ADORA1, Homo sapiens, UniProt P30542)", "assay": "ligand displacement, radioligand", "conditions": "10 µM, cell membranes", "quantity": "inhibition", "value": "36%"}
{"SMILES": "CCCOc1ccc(OC)c(F)c1C(=O)c1ccc(C(=O)N[C@@H]2CNC[C@H]2NC(=O)c2ccc3[nH]ncc3c2)cc1", "target": "RAC-gamma serine/threonine-protein kinase (AKT3, Homo sapiens, UniProt Q9Y243)", "assay": "enzyme activity, inhibitor", "conditions": "0.5 µM", "quantity": "remaining activity", "value": "44%"}
{"SMILES": "O=C(NCCCNc1ccnc(Nc2cccc(NC(=O)N3CCCC3)c2)n1)C1CCC1", "target": "STK17B", "assay": "enzyme activity, inhibitor, radiometric", "conditions": "1 µM", "quantity": "remaining activity", "value": "17%"}
{"SMILES": "COc1cc2c(cc1OC)C(=O)N(CC1CCN(Cc3ccsc3)CC1)C2", "target": "ache", "assay": "enzyme activity, inhibitor", "conditions": "1 µM", "quantity": "inhibition", "value": "13.9%"}
{"SMILES": "CC(C)(O)[C@H]1CC[C@H](Nc2ccc3ncc(-c4cccc(C(F)(F)F)c4)n3n2)CC1", "target": "RPS6KB2", "assay": "enzyme activity, inhibitor", "conditions": "1 µM", "quantity": "remaining activity", "value": "82.3%"}
{"SMILES": "Cn1c2c(c3ccc(Cl)c(Cl)c31)C(C#N)C1(CCCC1)NC2=O (centres unmarked)", "target": "STK32A", "assay": "thermal stability, DSF", "conditions": "10 µM", "quantity": "ΔTm", "value": "-0.2 °C"}
{"SMILES": "NS(=O)(=O)c1ccc(CNc2nc(Nc3cccc(CN4CCOCC4)c3)ncc2C2CC2)cc1", "target": "STK17B", "assay": "enzyme activity, inhibitor, radiometric", "conditions": "1 µM", "quantity": "remaining activity", "value": "84%"}
{"SMILES": "Cn1c2c(Cl)c(Cl)ccc2c2cc[nH]c(=O)c21", "target": "STK32A", "assay": "thermal stability, DSF", "conditions": "10 µM", "quantity": "ΔTm", "value": "-0.4 °C"}
{"SMILES": "NS(=O)(=O)c1ccc(CNc2ccnc(Nc3cccc(CN4CCOCC4)c3)n2)cc1", "target": "STK17B", "assay": "enzyme activity, inhibitor, radiometric", "conditions": "1 µM", "quantity": "remaining activity", "value": "96%"}
{"SMILES": "CC/C=C\\C/C=C\\C/C=C\\C/C=C\\C/C=C\\C/C=C\\CCC(=O)O", "target": "Polyunsaturated fatty acid lipoxygenase ALOX15 (ALOX15, Homo sapiens, UniProt P16050)", "assay": "enzyme activity, substrate, absorbance", "quantity": "Km", "value": "6.7 µM"}
{"SMILES": "O=C(NCCCNc1nc(Nc2cccc(NC(=O)N3CCCC3)c2)ncc1C1CC1)C1CCC1", "target": "STK17B", "assay": "enzyme activity, inhibitor, radiometric", "conditions": "1 µM", "quantity": "remaining activity", "value": "3%"}
{"SMILES": "COc1cc2c(cc1OC)C(=O)N(Cc1nccc3ccccc13)C2", "target": "ache", "assay": "enzyme activity, inhibitor", "conditions": "1 µM", "quantity": "inhibition", "value": "-0.79%"}
{"SMILES": "O=C(NCCCNc1nc(Nc2cccc(NC(=O)N3CCCC3)c2)ncc1Br)C1CCC1", "target": "STK17B", "assay": "enzyme activity, inhibitor, radiometric", "conditions": "1 µM", "quantity": "remaining activity", "value": "0%"}
{"SMILES": "COc1cc2c(cc1OC)C(=O)N(Cc1ccc(-c3cccs3)nc1)C2", "target": "ache", "assay": "enzyme activity, inhibitor", "conditions": "1 µM", "quantity": "inhibition", "value": "-4.2%"}
